The source made the active and inactive calls.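 Rule for the calls, unless noted: active = NADPH fluorescence slope more negative than the mean of all samples by about 3 SD, 99.7% confidence; inactive = the rest.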
Experiments:
[1] = inhibitors of TNFa-induced NFkB p65 translocation, primary screen, imaging, HUVEC, MLSMR starter and 10KST1 sets (AID 438;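 active = inhibition above 20% together with a positive visual image hit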;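 note: compound added about 3h40 before a 20 min TNFalpha stimulation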;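 for inhibition: signal is the nuclear over cytoplasmic p65 intensity ratio per well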); conditions: HUVEC TNFa-induced p65 nuclear translocation; cell count: measured here: nuclei count (cytotoxicity indicator), at 2.08 µM; inhibition: at 2 µM, stronger effect = higher value, 0% TNFa-plus-vehicle, 100% no-TNFa wells
[2] = reduction of polyQ htt aggregates in cells – imaging, exon1htt(103Q)mCFP cells, high-content imaging, primary screen (AID 483;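 active = visual image review flags a hit and inhibition of aggregation exceeds 20%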;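 note: compound exposure lasted 3 days before fixation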;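 for nuclei count: percent of the per-plate median nuclei count of sample wells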); conditions: exon1htt(103Q)mCFP cell line, aggregate imaging, at 2 µM; inhibition of aggregation: stronger effect = higher value; nuclei count: measured here: cell count, toxicity
[3] = endothelial E-selectin expression blockers – imaging, HUVEC, immunofluorescence, MLSMR starter and 10KST1 sets, primary screen (AID 487;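 active = visually confirmed hit in the image check and inhibition above 20%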;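 for inhibition: signal is fraction of cell area covered by stained E-selectin grains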;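 for nuclei count: 100% = median nuclei count of all wells on the same plate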); conditions: HUVEC TNFalpha-induced E-selectin immunofluorescence imaging, at 2 µM; inhibition: stronger effect = higher value; nuclei count: measured here: cell number, toxicity
[4] = target: Voltage-gated potassium channel subunit beta-2 (Rattus norvegicus) (UniProt P62483); assay: inhibitors of rat Kvbeta2 reductase activity – biochemical, NADPH fluorescence, primary screen (AID 622;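 active = fluorescence slope higher than the sample average by over 3 SD, cut at about -0.22 in these data, passing the limit was not always enough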;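 note: slope of raw intensity against log time taken from 70 to 1610 s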); conditions: recombinant KvBeta, 4-cyanobenzaldehyde reduction, at 10 µM, stronger effect = higher value
Voltage-gated potassium channel subunit beta-2 (Rattus norvegicus), sequence (P62483 whole entry, looked up): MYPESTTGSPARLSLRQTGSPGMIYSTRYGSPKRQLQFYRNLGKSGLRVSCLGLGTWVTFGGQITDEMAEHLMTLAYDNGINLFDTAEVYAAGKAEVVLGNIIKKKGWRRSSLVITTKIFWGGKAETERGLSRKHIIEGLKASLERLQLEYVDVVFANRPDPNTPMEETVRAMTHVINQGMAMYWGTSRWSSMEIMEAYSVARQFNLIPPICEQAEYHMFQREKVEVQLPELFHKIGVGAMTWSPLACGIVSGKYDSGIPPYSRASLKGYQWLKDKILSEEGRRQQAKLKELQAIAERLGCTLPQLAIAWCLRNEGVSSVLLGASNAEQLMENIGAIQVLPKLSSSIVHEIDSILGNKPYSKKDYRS

[5] = target: Voltage-gated potassium channel subunit beta-2 (Rattus norvegicus) (UniProt P62483); assay: enhancers of rat Kvbeta2 NADPH turnover – biochemical, NADPH fluorescence, primary screen (AID 623); conditions: Recombinant KvBeta, NADPH fluorescence decrease slope, 10 min; at 10 µM; stronger effect = lower value;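 note: fluorescence intensity change per second fitted from 20 to 320 s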
[6] = target: Alpha-2C adrenergic receptor (Homo sapiens) (UniProt P18825); assay: compounds altering alpha2C-coupled GIRK flux – cell-based, HEK293 alpha2C/GIRK1/2, thallium flux, primary screen (AID 624;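 active = fluorescence slope after compound addition differing from the mean of all screened samples at 99.7% confidence, in either direction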;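 note: slope of fluorescence ratio to pre-addition baseline per second over 15 to 24 s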); conditions: thallium flux BTC fluorescence, at 10 µM, actives lie on both sides
Alpha-2C adrenergic receptor (Homo sapiens), sequence (P18825 whole entry, looked up): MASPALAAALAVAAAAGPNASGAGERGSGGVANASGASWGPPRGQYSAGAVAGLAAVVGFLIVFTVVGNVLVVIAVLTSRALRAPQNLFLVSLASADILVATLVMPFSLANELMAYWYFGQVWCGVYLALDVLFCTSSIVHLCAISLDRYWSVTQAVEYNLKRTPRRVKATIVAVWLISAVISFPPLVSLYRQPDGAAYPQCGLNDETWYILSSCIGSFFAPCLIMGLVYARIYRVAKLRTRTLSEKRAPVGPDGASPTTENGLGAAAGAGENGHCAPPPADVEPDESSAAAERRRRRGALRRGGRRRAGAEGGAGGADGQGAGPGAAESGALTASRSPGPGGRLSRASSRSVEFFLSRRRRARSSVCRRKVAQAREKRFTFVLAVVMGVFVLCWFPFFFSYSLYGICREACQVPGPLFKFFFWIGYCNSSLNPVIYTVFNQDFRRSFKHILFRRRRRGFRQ

[7] = inhibitors of larval lipid processing in zebrafish, primary screen, whole organism, PED6 fluorescence, gall bladder and intestine (AID 686;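 active = a full or partial loss of lipid-probe fluorescence in the fish gall bladder, intestine or both, judged by eye; inactive = no fluorescence loss, or compound toxic to the fish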;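 note: larvae 5 to 7 days old with five fish per well; signal comes from phospholipase A2 cleavage of quenched PED6 carried via bile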); conditions: Zebrafish larvae PED6 lipid processing, fluorescence scoring; screened at 20 µM (by protocol)
Outline: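 Incubation: overnight exposure of larvae to compound plus PED6 / Test system: live zebrafish larvae aged 5-7 days, whole organism / Amount: 5 larvae per well / Read-out basis: visual per-well fluorescence inhibition score / Signal: visual fluorescence microscopy scoring of gall bladder, gut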

[8] = blockers of RIG-like receptor reporter activation – cell-based, Sendai virus stimulus, luciferase, 10K MLSCN set, TLR/RLR signaling modifier project, primary screen (AID 602276;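 active = inhibition at or above 50% at 10 µM; inactive = inhibition below 50%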;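 note: firefly luciferase from ISG56 promoter only with Renilla not read in this screen; 0% = Sendai virus plus DMSO and 100% = medium plus DMSO without virus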); conditions: HEK293 RL24 IRF3 luciferase reporter, at 10 µM, stronger effect = higher value
[9] = TLR3 IRF3 reporter activation blockers – cell-based, poly I:C stimulus, luciferase, 10K MLSCN set, primary screen (AID 602277;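 active = inhibition of the reporter signal at or above 50%; inactive = inhibition below 50%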); conditions: HEK293-TLR3 RL24 IRF3 luciferase reporter, at 10 µM, stronger effect = higher value

Structure (SMILES)	cell count [1]	inhibition [1]	inhibition of aggregation [2]	nuclei count [2] [%]	inhibition [3]	nuclei count [3] [%]	fluorescence slope [4]	NADPH fluorescence slope [5]	slope [6]	outcome [7]	inhibition [8]	inhibition [9]
O=C1c2oc3ccccc3c(=O)c2C(c2cccnc2)N1Cc1ccco1 (configuration not stated)	389	-2.7% (inactive)	-2.7% (inactive)	110	-107% (inactive)	111	-0.48 (inactive)	-3.2e-05 (inactive)	0.00687 (inactive)	inactive	-0.371% (inactive)	8.46% (inactive)
CCCCn1c(SCc2ccc(Cl)cc2)nc2c1c(=O)[nH]c(=O)n2C	396	9% (inactive)	8.8% (inactive)	109	-1.3% (inactive)	98.4	-0.347 (inactive)	-4.9e-05 (inactive)	0.00466 (inactive)	inactive	10.9% (inactive)	14.5% (inactive)
CC1(C)CC(=O)C(C=NC(CCC(N)=O)C(=O)O)=C(O)C1 (configuration not stated)	520	-22.3% (inactive)	-15.6% (inactive)	113	54.4% (active)	93.1	-0.382 (inactive)	-1e-05 (inactive)	0.00504 (inactive)	inactive	13.3% (inactive)	13.8% (inactive)
COCCNC(=O)C(c1ccc(C)o1)N(Cc1cccs1)C(=O)c1snc(C(N)=O)c1N (configuration not stated)	387	3.5% (inactive)	6.6% (inactive)	96.3	-93.7% (inactive)	117	-0.379 (inactive)	-4.3e-05 (inactive)	0.00484 (inactive)	inactive	-13.8% (inactive)	-11.9% (inactive)
CC(C)Cn1c2c(c(O)c(C(=O)Nc3ncccc3O)c1=O)CCCC2	576	-5.9% (inactive)	9.6% (inactive)	99.1	26.1% (inactive)	105	-0.38 (inactive)	-6.5e-05 (inactive)	0.00432 (inactive)	inactive	8.02% (inactive)	10.1% (inactive)
Cc1cccc(C)c1-n1nnnc1SCSc1nnnn1-c1c(C)cccc1C	409	7.5% (inactive)	-3.2% (inactive)	101	-231% (inactive)	116	-0.445 (inactive)	-2.4e-07 (inactive)	0.00806 (inactive)	inactive	4.69% (inactive)	15% (inactive)
COc1ccccc1N(CC(=O)NC1CCCC1)C(=O)CCC(=O)Nc1cc(C)on1	566	-8.6% (inactive)	10.8% (inactive)	96.8	-29.3% (inactive)	102	-0.408 (inactive)	-5.9e-05 (inactive)	0.00447 (inactive)	inactive	-11.8% (inactive)	-11.2% (inactive)
N#Cc1ccc(CSc2nnc(-c3ccccn3)n2-c2ccccc2)cc1	363	5.8% (inactive)	10.4% (inactive)	91.3	-10.3% (inactive)	112	-0.426 (inactive)	-1.1e-05 (inactive)	0.00569 (inactive)	active; weak signal in gallbladder and intestine	11.1% (inactive)	9.06% (inactive)
Cc1ccc(NC(=O)COC(=O)c2ccn(C)n2)cc1	521	-2.1% (inactive)	-15.4% (inactive)	89.1	-28.3% (inactive)	109	-0.39 (inactive)	1.1e-05 (inactive)	0.0046 (inactive)	inactive	17.1% (inactive)	22.3% (inactive)
CN1C(=O)c2oc3ccccc3c(=O)c2C1c1ccccn1 (configuration not stated)	404	5.4% (inactive)	-16.4% (inactive)	106	-28.5% (inactive)	87.5	-0.437 (inactive)	-4.2e-05 (inactive)	0.00452 (inactive)	inactive	18% (inactive)	12% (inactive)
Cc1c(C)n(C(=O)CN2CCN(c3ccccn3)CC2)c2ccccc12	428	2.3% (inactive)	2.9% (inactive)	95.7	3.5% (inactive)	131	-0.376 (inactive)	-3.7e-05 (inactive)	0.00497 (inactive)	inactive	8.12% (inactive)	11.3% (inactive)
COC(=O)c1[nH]c2ccc(C)cc2c1NC(=O)CN1CCCC(C)(C)C1	422	7.3% (inactive)	-2.1% (inactive)	101	-330% (inactive)	107	-0.37 (inactive)	-2.6e-05 (inactive)	0.00452 (inactive)	inactive	8.28% (inactive)	18% (inactive)
CN(C)C(=O)CN(C)S(=O)(=O)c1ccc(Cl)cc1	447	8.7% (inactive)	10.6% (inactive)	93.2	-2.4% (inactive)	113	-0.416 (inactive)	-1.2e-05 (inactive)	0.00557 (inactive)	inactive	7.26% (inactive)	6.1% (inactive)
CC(=O)NCCc1ccc(S(=O)(=O)NCc2ccc3c(c2)OCO3)cc1	587	-12.3% (inactive)	-24.8% (inactive)	89.5	35.7% (inactive)	82.1	-0.356 (inactive)	-4.4e-05 (inactive)	0.00549 (inactive)	inactive	4.45% (inactive)	2.38% (inactive)
CCOC(=O)c1c(-c2ccc(C)o2)csc1NC(=O)CN1CCN(CC)CC1	393	-0.4% (inactive)	8.3% (inactive)	95.5	-12.2% (inactive)	106	-0.409 (inactive)	-3.8e-05 (inactive)	0.0051 (inactive)	inactive	11.4% (inactive)	22% (inactive)
Cc1cc(C)nc(-n2nc(C)cc2NC(=O)c2ccc(Br)o2)n1	442	-7.3% (inactive)	18.7% (inactive)	90.1	21.7% (inactive)	105	-0.374 (inactive)	-5.8e-05 (inactive)	0.00507 (inactive)	inactive	-4.98% (inactive)	20.1% (inactive)
Cc1nc2ccc(C(=O)O)cc2c2c1CC(C)S2 (configuration not stated)	462	-3.8% (inactive)	-4% (inactive)	106	-20.4% (inactive)	104	-0.38 (inactive)	-4.3e-05 (inactive)	0.00518 (inactive)	inactive	13.9% (inactive)	11.7% (inactive)
COc1ccccc1NC(=O)N(Cc1ccco1)Cc1cc2c(C)ccc(C)c2[nH]c1=O	722	-11.9% (inactive)	2.5% (inactive)	98.7	-13.2% (inactive)	100	-0.463 (inactive)	-4.7e-05 (inactive)	0.00639 (inactive)	inactive	12.5% (inactive)	5.06% (inactive)
COC(=O)c1ccccc1NC(=O)c1cnc2sccn2c1=O	505	-19.2% (inactive)	14% (inactive)	77.5	14.9% (inactive)	98	-0.369 (inactive)	-5.8e-05 (inactive)	0.00479 (inactive)	inactive	5.91% (inactive)	-1.07% (inactive)
Cc1cc(NC(=O)CSc2nc3c(c(-c4cccnc4)c2C#N)CCC3)no1	595	-2.9% (inactive)	0.1% (inactive)	96.3	15.2% (inactive)	88.6	-0.337 (inactive)	-6.5e-05 (inactive)	0.00719 (inactive)	inactive	0.978% (inactive)	-3.11% (inactive)
CC(=O)NC(C)C(=O)OCc1ccc(Cl)cc1Cl (configuration not stated)	478	-21.6% (inactive)	-3.7% (inactive)	74.8	-22.9% (inactive)	134	-0.467 (inactive)	-5.2e-05 (inactive)	0.00444 (inactive)	inactive	10.8% (inactive)	12.4% (inactive)
COC(=O)c1ccc2c(=O)n(NC(C)=O)c(=S)[nH]c2c1	627	8.7% (inactive)	-5% (inactive)	108	-73.1% (inactive)	114	-0.367 (inactive)	-6.6e-05 (inactive)	0.00487 (inactive)	inactive	2.98% (inactive)	-0.555% (inactive)
CSc1c(CC(=O)NCCO)n(C)c2ccccc12	575	-14% (inactive)	8.4% (inactive)	88	-3.5% (inactive)	105	-0.338 (inactive)	1.3e-05 (inactive)	0.005 (inactive)	inactive	1.14% (inactive)	5.52% (inactive)
Cc1c(Cl)cccc1NC(=O)CCN1CCCCCC1	221	14.6% (inactive)	-8.7% (inactive)	90.4	-108% (inactive)	143	-0.414 (inactive)	-3.3e-05 (inactive)	0.00752 (inactive)	inactive	13.4% (inactive)	20.3% (inactive)
CCOCC(O)CS(=O)Cc1ccccc1 (configuration not stated)	343	-7.4% (inactive)	4.7% (inactive)	99.4	-38.6% (inactive)	126	-0.358 (inactive)	-6.9e-05 (inactive)	0.00589 (inactive)	inactive	8.68% (inactive)	14.1% (inactive)
CCOC(=O)/C=C1\SCC(=O)N1Cc1nnc(-c2ccccc2Br)o1	505	0.5% (inactive)	-7.7% (inactive)	98.7	-51.5% (inactive)	123	-0.452 (inactive)	-5.3e-05 (inactive)	0.00466 (inactive)	inactive	12.8% (inactive)	10.1% (inactive)

Reference: PubChem BioAssay
